SENP8 block-1: SENP8 (human) protease inhibition; Q96LD8; recombinant SENP8, Nedd8 substrate fluorescence; inhibition, % at 20 µM; hit rate 0.64% among 360,000; AID 602440; in the data active = inhibition mostly above about 40%, no sharp cut-off; inactive = mostly below about 27%
SENP8 block-2: SENP8 protease inhibition | Q96LD8 | purified SENP8, Z-RLRGG-aminoluciferin cleavage, luminescence | inhibition, % at 10 µM | hit rate 1.2% among 330,000; in the data active = inhibition above about 50%
SENP6 block: blocks the human protease SENP6 | Recombinant SENP6 catalytic domain, aminoluciferin luminescence | inhibition, % at 10 µM | hit rate 1.8% among 330,000 | AID 2599;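 active = inhibition above about 50% at the single tested dose, limit read from the data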;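 also: plate controls were DMSO wells with enzyme for no effect and DMSO wells lacking enzyme for full effect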
UCH37 inh: blocks the human deubiquitinase UCH37; Q9Y5K5; AID 588478; hit rate 0.33% among 330,000; inhibition, % (test concentration not listed); purified proteasome/UCH37, Ub-AMC cleavage fluorescence;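 active = mean inhibition over replicate wells above about 20%, limit read from the data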;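 also: 0% = compound-free wells with enzyme and 100% = wells lacking proteasome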
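Material: Human UCH37 enzyme supplied as purified proteasome complex | Schedule: 30 min compound-proteasome preincubation then 25 min substrate reaction, room temperature | Detection: AMC fluorescence from Ub-AMC cleavage, excitation 355 nm, emission 460 nm | Benchmarks: Wells without proteasome as full block, compound-free enzyme plus substrate as uninhibited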
SENP7 block: blocks the human protease SENP7 | AID 434973 | hit rate 1.5% among 330,000 | recombinant SENP7, Z-RLRGG-aminoluciferin luminescence, 40 min | Q9BQF6 | inhibition, % at 5 µM;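 active = inhibition above about 50% at the single test dose, limit read from the data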;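 also: plate controls were DMSO with enzyme for no effect and no enzyme buffer wells for full effect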
SENP1 FRET inh: SENP1 (human) catalytic domain inhibition | hit rate 0.21% among 360,000 | inhibition, % at 10 µM | recombinant SENP1 catalytic domain, CyPet-SUMO1-YPet FRET cleavage | Q9P0U3 | AID 624204;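 active = inhibition at least 30% at 10 µM, raw YFP signal under a set limit, fluorescence ratio 0.5 to 1.5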;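 also: 0% = enzyme with DMSO and 100% = no enzyme wells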
Target sequence (Q9P0U3 419-644 limits assumed): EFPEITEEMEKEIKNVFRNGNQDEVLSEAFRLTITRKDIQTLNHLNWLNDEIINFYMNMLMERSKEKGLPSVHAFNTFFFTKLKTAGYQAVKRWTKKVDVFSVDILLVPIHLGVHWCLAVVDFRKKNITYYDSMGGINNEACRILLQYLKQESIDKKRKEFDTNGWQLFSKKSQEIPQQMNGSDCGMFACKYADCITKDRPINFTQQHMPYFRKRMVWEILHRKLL
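Material: hSENP1 catalytic domain, recombinant; medium: Tris pH 8 with BME, BSA, NP40 and catalase; compound: single concentration of 10 µM compound, 0.5% DMSO final; technique: FRET read of cyan and yellow fluorescence; timing: 50 min enzyme reaction, room temperature, light-protected; reagent: SFCypet-SUMO1-SFYpet substrate at 25 nM; control set: no-enzyme low, enzyme-DMSO high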
SENP8 conf: human SENP8 inhibition, confirmed | inhibition, % at 12.5 µM | shares compounds with SENP7 block | Recombinant SENP8, Z-RLRGG-aminoluciferin luminescence, 60 min | hit rate 40% among 6,200 | AID 488912;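 active = mean inhibition across replicates above about 50%, limit read from the data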
SENP6 confirm: confirmation of human SENP6 protease inhibitors; shares compounds with SENP7 block; recombinant SENP6, Z-RLRGG-aminoluciferin luminescence; inhibition, % at 12.5 µM; hit rate 58% among 6,200; AID 488915
SENP7 confirm: human SENP7 inhibition, confirmed | inhibition, % at 12.5 µM | hit rate 69% among 6,200 | recombinant SENP7, Z-RLRGG-aminoluciferin luminescence, 40 min | shares compounds with SENP7 block
Casp3 SENP sel: inhibits human caspase-3 in SENP selectivity test | shares compounds with SENP7 block | purified caspase-3, Z-DEVD-aminoluciferin luminescence, 60 min | inhibition, % at 12.5 µM | hit rate 60% among 6,200 | AID 488918;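 active = mean inhibition above about 50%, limit read from the data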;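 also: plate controls were enzyme with DMSO for no effect and wells without caspase-3 for full effect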
Target sequence (P42574 28-227 limits assumed): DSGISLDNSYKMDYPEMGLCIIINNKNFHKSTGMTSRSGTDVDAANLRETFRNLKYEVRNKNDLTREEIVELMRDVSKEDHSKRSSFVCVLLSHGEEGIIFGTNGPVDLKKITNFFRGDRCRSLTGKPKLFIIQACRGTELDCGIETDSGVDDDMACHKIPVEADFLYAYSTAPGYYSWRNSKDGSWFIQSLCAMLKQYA
SENP luc ctr: counter-screen for SENP inhibitors: luminescence interference | shares compounds with SENP7 block | Pre-incubated SENP8/Z-RLRGG-aminoluciferin, luciferase luminescence interference | inhibition, % at 12.5 µM | hit rate 39% among 6,200;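 active = mean inhibition above about 50% when retested at one dose, limit read from the data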;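 also: plate controls were DMSO wells with completed reaction for no effect and substrate without enzyme for full effect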
* = called active by the depositor; · = no result given. A selection: hits, their analogues and other compounds. The true share with any hit is near 2.6%.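 The calls were made as follows, unless noted: active = mean inhibition above about 50% in the one-dose retest (limit read from the data); inactive = the rest.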

SMILES | SENP8 block-1 | SENP8 block-2 | SENP6 block | UCH37 inh | SENP7 block | SENP1 FRET inh | SENP8 conf | SENP6 confirm | SENP7 confirm | Casp3 SENP sel | SENP luc ctr
Cc1ncc([N+](=O)[O-])n1CC(=O)NN=Cc1ccc(F)cc1 | · | · | · | 2.4 | · | · | · | · | · | · | ·
O=C(/C=C/c1ccccc1)NCC(=O)NN=Cc1ccco1 | · | · | · | -0.4 | · | · | · | · | · | · | ·
O=C(c1cc(-c2ccc(Br)cc2)on1)N1CCOCC1 | 15.8 | 27.2 | 52.5* | 0.2 | 34.2 | 0.8 | 24.8 | 45.6 | 21.4 | 35.4 | 2.3
O=[N+]([O-])c1ccc(Cl)c(C=Nn2c(C3CCCCC3)n[nH]c2=S)c1 | · | · | · | 4.6 | · | · | · | · | · | · | ·
O=C1c2ccccc2C(=O)C1c1ccc2ccccc2n1 | 18.7 | 81.0* | 80.7* | 3.9 | 99.5* | -25.5 | 9.7 | 33.6 | 42.1 | 29.5 | 19.7
CC1CCN(c2ccc(-c3cccc(NC(=O)c4ccco4)c3)nn2)CC1 | -17.1 | 59.3* | 79.4* | 2.9 | 73.6* | -0.1 | 66.4* | 69.4* | 88.0* | 66.3* | 38.4
O=C(NN=Cc1ccc(-c2cccc([N+](=O)[O-])c2)o1)c1ccccc1O | · | · | · | 2.7 | · | · | · | · | · | · | ·
COc1ccc(NC(=O)c2cccc(OS(=O)(=O)N(C)C)c2)cc1 | 6.7 | 7.3 | 17.4 | 7.4 | 23.9 | 2.4 | · | · | · | · | ·
COc1ccc2oc(=O)c(-c3nc(C)cs3)cc2c1 | -294.1 | 74.5* | 48.2 | -97.8 | 91.6* | -28.0 | -11.0 | 20.8 | 24.1 | 32.0 | 12.3
O=S1(=O)CC/C(=N/Nc2ccccn2)c2cc(F)ccc21 | 8.5 | -6.9 | -15.4 | · | 62.7* | 2.6 | 4.4 | 7.1 | 8.1 | 3.7 | 1.8
COC(=O)NN=Cc1cccc([N+](=O)[O-])c1 | · | · | · | 5.4 | · | · | · | · | · | · | ·
COc1ccc(C)cc1C1=Nc2ccccc2C1(C)C | -45.8 | 4.0 | -5.1 | 3.6 | 0.5 | 0.5 | · | · | · | · | ·
Fc1ccccc1-c1nc(-c2ccc(Br)o2)no1 | 12.0 | 84.8* | 84.5* | 4.4 | 89.0* | 0.0 | -12.3 | 82.9* | 97.4* | 68.1* | 23.0
O=C(/C=C\Nc1ccc2c(c1)OCO2)c1ccccn1 | -298.6 | 96.0* | 97.0* | -9.6 | 99.9* | -31.0 | 81.4* | 97.2* | 99.0* | 92.4* | 26.0
COc1ccc2c(c1)c(C(=O)CN1CCOCC1)c(C)n2C | -7.7 | -2.6 | -6.1 | 2.0 | 0.5 | 1.7 | · | · | · | · | ·
O=C(CSc1ncccn1)NN=Cc1cccs1 | · | · | · | 3.7 | · | · | · | · | · | · | ·
S=C(c1ccc(OCc2ccccc2)cc1)N1CCCC1 | 16.2 | 46.9 | 59.7* | 3.9 | 61.2* | 1.2 | 41.5 | 36.7 | 54.8* | 26.6 | 26.4
O=C(CSc1cccc2cccnc12)NN=Cc1cccc(O)c1 | · | · | · | -45.1 | · | · | · | · | · | · | ·
Cc1occc1C(=O)N/N=C/C=C/c1ccccc1 | 22.3 | 43.3 | 58.4* | · | 54.8* | -3.5 | 70.1* | 68.3* | 91.2* | 86.2* | 70.0*
CNC(=S)NN=CC1=CCC2CC1C2(C)C (centres undefined) | · | · | · | 5.6 | · | · | · | · | · | · | ·
COc1ccc(NC(=O)c2sc(SCc3ccccc3)nc2N)cc1 | 15.5 | 0.7 | 13.6 | 1.1 | 15.3 | -1.7 | · | · | · | · | ·
COC(=O)c1nn(-c2ccc3c(c2)CCN3C(C)=O)cc1O | -292.6 | 75.4* | 91.1* | -454.5 | 85.0* | 1.5 | -5.4 | 81.6* | 97.1* | 96.0* | 84.3*
c1cncc(-c2nc(-c3ccc4c(c3)OCCO4)cs2)c1 | -97.1 | 79.6* | 79.5* | 1.9 | 82.9* | 1.1 | 2.6 | 81.2* | 97.0* | 72.1* | 79.7*

Bioassay records deposited in PubChem by several laboratories.
